Bioassay records as filed in PubChem.
This is a sample that favours compounds with a hit; in the whole collection about 2.2% have one here.
Jurkat NFkB inh: inhibitors of the PMA/ionomycin-induced NF-kB reporter in Jurkat cells. PMA/ionomycin-induced NF-kB luciferase reporter, luminescence. inhibition, % at 4 µM. 330,000 compounds, 0.53% hits; in the data active = inhibition above about 50%
FGF22 binding: shifts melting point of recombinant human FGF22; Q9HCT0; recombinant FGF22 thermal shift, SYPRO orange fluorescence; percent of sucrose octasulfate shift, DMSO zero; activity (Tm shift, normalised), % at 9.99 µM; 340,000 compounds, 1.5% hits; AID 651658;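 active = mean Tm shift, scaled 0 neutral to 100 positive control, at about 1.3% or above, every replicate too, limit read from the data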
Target sequence (Q9HCT0 whole entry, looked up): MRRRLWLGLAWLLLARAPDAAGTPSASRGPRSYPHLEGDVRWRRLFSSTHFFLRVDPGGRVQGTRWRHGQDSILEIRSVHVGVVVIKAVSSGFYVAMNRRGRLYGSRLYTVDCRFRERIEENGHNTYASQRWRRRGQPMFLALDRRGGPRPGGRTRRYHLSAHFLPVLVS
NR2E3 ag-1: agonists of human nuclear receptor NR2E3; GST-NR2E3/biotin-RetCOR TR-FRET, 1536-well; inhibition of corepressor binding, % at 4.78 µM; 320,000 compounds, 0.12% hits; AID 2300;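 active = percent inhibition above the cutoff of mean plus 3 SD of all tested compounds, set per screening campaign, cut at about 20% in these data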;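 also: 0% = DMSO wells and 100% = biotin wells as full block of FRET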
Target sequence (Q9Y5X4 whole entry, looked up): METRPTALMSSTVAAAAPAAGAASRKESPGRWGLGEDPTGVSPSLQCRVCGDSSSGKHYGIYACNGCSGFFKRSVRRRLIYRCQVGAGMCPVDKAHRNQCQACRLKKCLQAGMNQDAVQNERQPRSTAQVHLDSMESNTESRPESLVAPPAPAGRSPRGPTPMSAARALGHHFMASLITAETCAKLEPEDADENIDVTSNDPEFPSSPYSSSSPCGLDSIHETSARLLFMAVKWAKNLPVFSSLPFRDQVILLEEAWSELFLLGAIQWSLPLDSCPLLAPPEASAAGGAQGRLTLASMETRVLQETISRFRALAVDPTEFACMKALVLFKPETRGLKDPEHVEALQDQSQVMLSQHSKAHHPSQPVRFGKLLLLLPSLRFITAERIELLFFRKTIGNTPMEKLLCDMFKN
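System: GST-NR2E3 and biotin-RetCOR proteins; probe or stimulus: 7 nM biotin-RetCOR; doses: compound at 4.8 µM, single dose; schedule: Compound–protein incubation for 5 h at 4 °C; detection: time-resolved FRET; read-out: percent inhibition; controls: biotin wells as high control, 0.6% DMSO wells as low control; format: 1536-well plates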
NR2E3 ag-2: activates human NR2E3 receptor. Q9Y5X4. CHO-S Gal4-NCOR/VP16-NR2E3 two-hybrid, luciferase. inhibition of corepressor binding, % at 3.98 µM. 360,000 compounds, 0.35% hits. AID 602229;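 active = inhibition above the mean of all tested compounds plus 3 SD, cut at about 70% in these data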;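 also: 0% = DMSO with NR2E3 transfected cells and 100% = cells lacking NR2E3 construct; higher means lower luciferase signal from less NR2E3 corepressor binding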
miR122 inh: inhibitors of miR-122 in Huh7 cells; 340,000 compounds, 0.3% hits; AID 602342; Huh7 miR-122 Renilla luciferase sensor, 48 h; neutral wells = 0, positive control = 100; activation (reporter increase), % at 12.5 µM;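 active = mean replicate activation score at least 90 and every replicate individually at or above 90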;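 also: higher luciferase means less miR-122 activity so hits act as miR-122 inhibitors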
697 NFkB inh: inhibitors of the PMA/ionomycin-induced NF-kB reporter in 697 B cells; 697 B-cell NF-kB luciferase reporter, 16 h; inhibition, % at 4 µM; 330,000 compounds, 0.33% hits; AID 435022; in the data active = inhibition above about 35%
Jurkat NFkB conf: lowers PMA/ionomycin-induced NF-kB signal in Jurkat cells; shares compounds with Jurkat NFkB inh; Jurkat NF-kB luciferase, 16 h; inhibition, % at 4 µM; 2,700 compounds, 27% hits;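 active = inhibition reaching about 45% at 4 µM in either replicate, limit read from the data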;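 also: plate controls were PMA/ionomycin stimulated DMSO wells for no effect and unstimulated DMSO wells for full effect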
* marks the source's active call; other numbers are inactive results; nt = not tested or not shown; [ ] = another dose, or the depositor's remark.

SMILES | Jurkat NFkB inh | FGF22 binding | NR2E3 ag-1 | NR2E3 ag-2 | miR122 inh | 697 NFkB inh | Jurkat NFkB conf
C[C@@H]1CN([C@@H](C)CO)C(=O)c2ccccc2-c2ccccc2CO[C@@H]1CN(C)C(=O)c1ccc(F)cc1 | nt | -0.2 | nt | nt | nt | nt | nt
C[C@H](CO)N1C[C@H](C)[C@H](CN(C)S(=O)(=O)c2cn(C)cn2)Oc2ncc(-c3ccccc3)cc2C1=O | nt | nt | nt | nt | -6.5[16.7 µM] | nt | nt
CCc1cc(C(=O)NC2CCCc3c2cnn3-c2cccc(C)c2C)n(C)n1 (stereo not given) | 78.8* | -0.2 | 2.3 | nt | nt | 34.6 | 76.5*
CCC(=O)Nc1ccc2c(c1)C(=O)N(C)C[C@@H](OC)[C@H](C)CN(Cc1ccccc1C(=O)O)[C@H](C)CO2 | nt | 0.1 | nt | nt | nt | nt | nt
O=C(Nc1ccc(S(=O)(=O)N2CCCCC2)cc1)c1ccc(CN2CCOCC2)cc1 | 61.9* | nt | 2.5 | -1.0 | 0.0 | 11.6 | 60.8*
CN1C[C@H]2[C@@H](c3ccccc31)[C@@H](CO)N2C(=O)Nc1ccccc1Cl | nt | 0.2 | nt | nt | -9.5[16.7 µM] | nt | nt
COc1ccc(CCNC(=O)c2ccc([N+](=O)[O-])cc2)cc1 | -2.2 | -0.2 | 4.0 | -10.6 | nt | -41.2 | nt
CCCCOC(=O)Nc1ccc(N2CCCCC2)cc1 | -182.4 | nt | -2.3 | -145.9 | 5.1 | -163.2 | -95.3
O=C(Nc1nc2ccc(F)cc2s1)c1cccs1 | -191.9 | 0.0 | 2.1 | -153.4 | nt | -237.6 | -118.3
C[C@@H]1CN([C@H](C)CO)C(=O)c2cc(NC(=O)Nc3ccc4c(c3)OCO4)ccc2O[C@@H]1CN(C)S(C)(=O)=O | nt | -0.2 | nt | nt | 6.6[16.7 µM] | nt | nt
O=C(C[C@@H]1C[C@@H]2c3cc(NC(=O)c4cccnc4)ccc3O[C@@H]2[C@@H](CO)O1)NCc1cccc(F)c1 | nt | -0.2 | nt | nt | -1.7[16.7 µM] | nt | nt
Cc1cccc(OCC(=O)Oc2ccc(Cl)cc2)c1 | 1.8 | 0.0 | 0.5 | 1.2 | nt | 3.6 | nt
CCOc1ccc(NC(=S)NN2C(C)CCCC2C)cc1 (stereo not given) | 12.2 | nt | -2.4 | 9.4 | 2.3 | 11.2 | nt
CCC(=O)Nc1ccc2c(c1)C(=O)N(C)[C@@H]1CC[C@@H](CC(=O)Nc3cccc(OC)c3)O[C@H]1CO2 | nt | -0.2 | nt | nt | -16.7[16.7 µM] | nt | nt
CCNC(=O)[C@H]1[C@H](CO)[C@H]2Cn3c(ccc(-c4ccncc4)c3=O)[C@H]2N1Cc1ccc2c(c1)OCO2 | nt | 0.0 | nt | nt | 9.9[16.7 µM] | nt | nt
Brc1ccc2c(c1)C(C1=NCCN1)c1ccccc1CS2 (stereo not given) | 60.0* | 0.1 | -0.3 | -10.9 | -6.4 | 0.9 | 56.5*
O=C(COC(=O)C1CC1)Nc1ccc(N=Nc2ccccc2)cc1 | -159.1 | nt | 2.0 | -158.3 | nt | -51.8 | -58.3
CNc1ccccc1C(C)(C)c1cc(-c2cccc([N+](=O)[O-])c2)no1 | 13.6 | 0.0 | 5.5 | -13.9 | -1.6 | -98.2 | nt
COc1cccc(/C=N/NC(=S)NC2CC3CCC2C3)c1OC (stereo not given) | -12.9 | -0.1 | 2.6 | -18.7 | nt | 10.9 | nt
Cc1nc2ccc(NC(=O)c3ccc(Cl)c([N+](=O)[O-])c3)cc2s1 | -3.7 | -0.1 | -1.4 | -5.9 | -6.3 | 15.4 | nt
Oc1cccc(/C=N/N=C/c2cccc(O)c2O)c1O | 80.6* | -0.2 | 2.3 | -16.4 | nt | -191.1 | -20.9
CN(C)CCNC(=O)c1cc2c(s1)-c1ccc(Cl)cc1SC2 | 62.5* | -0.3 | nt | -16.3 | nt | -21.0 | 0.8
C/C=C/c1cnc2c(c1)C(=O)N([C@H](C)CO)C[C@@H](C)[C@H](CN(C)C(=O)Cc1cccnc1)O2 | nt | 0.0 | nt | nt | 1.4[16.7 µM] | nt | nt
CCCNC(=O)Nc1ccc2c(c1)C(=O)N(C)C[C@@H](OC)[C@@H](C)CN(Cc1ccncc1)[C@@H](C)CO2 | nt | nt | nt | nt | 9.4[16.7 µM] | nt | nt
CO[C@H]1CN(C)C(=O)c2cc(NC(C)=O)ccc2OC[C@H](C)N(CC2CC2)C[C@@H]1C | nt | -0.2 | nt | nt | nt | nt | nt
SMILES | Jurkat NFkB inh | FGF22 binding | NR2E3 ag-1 | NR2E3 ag-2 | miR122 inh | 697 NFkB inh | Jurkat NFkB conf
Cc1cc(NC(=O)CSc2ccc(-c3nc4cc(C)c(C)cc4[nH]3)cn2)no1 | -174.8 | nt | 0.3 | -11.7 | 2.4 | -32.1 | -85.8
CN1/C(=C/c2cccc[n+]2CCO)Sc2ccccc21 | -0.2 | 0.1 | 1.9 | -1.0 | nt | -13.4 | nt
COc1cc(C(=O)N2CCN(c3cc(Cl)ccc3Cl)CC2)cc(OC)c1OC | 60.0* | 0.0 | 4.0 | -31.4 | nt | -81.6 | 49.8*
Cn1c(=NC(=O)c2cccc([N+](=O)[O-])c2)sc2ccccc21 | -259.9 | 0.8 | 3.6 | -155.6 | -9.7 | -182.7 | -159.8
COc1ccc(OC)c(Nc2cc(-c3ccccc3)nc(N)n2)c1 | 56.5* | nt | -0.8 | nt | nt | 29.7 | 44.2
Cc1nn(C)c2ncc(C(=O)c3cc(F)ccc3O)cc12 | 4.8 | nt | 1.5 | -5.9 | -3.0 | 12.9 | nt
O=C(Nc1ccc(N2CCOCC2)cc1)c1ccc(Cl)c(S(=O)(=O)N2CCCCC2)c1 | 50.9* | -0.1 | 2.1 | -10.5 | nt | 26.7 | 56.8*
COc1cc(/C=N/N(C)c2ccccc2)ccc1O | -162.7 | nt | 0.6 | -132.1 | 12.4 | -181.9 | 5.1
C[C@H]1CN([C@@H](C)CO)C(=O)Cc2cc(NC(=O)C3CCCCC3)ccc2O[C@@H]1CN(C)C(=O)Nc1ccccc1 | nt | -0.2 | nt | nt | 13.3[16.7 µM] | nt | nt
CN1CCN(c2ccc(NC(=O)CSc3ccccc3)cc2F)CC1 | -154.8 | nt | 0.8 | -55.3 | 15.6 | -159.2 | -51.1
COc1ccc(NC(=O)N(C)C[C@@H]2Oc3ccc(NS(=O)(=O)c4ccccc4)cc3CC(=O)N([C@@H](C)CO)C[C@H]2C)cc1 | nt | -0.4 | nt | nt | -1.4[16.7 µM] | nt | nt
CCOc1ccccc1N1CCN(C(=O)c2cc3ccccc3cc2OC)CC1 | 56.7* | -0.4 | nt | -6.2 | 129.9* | -46.4 | 8.1
O=C(Nc1ccc(F)cc1)c1ccc(CN2CCc3ccccc3C2)cc1 | 58.2* | 0.1 | 3.7 | 16.6 | -10.6 | -12.8 | 41.7
O=C(N/N=C/c1ccsc1)c1cc(-c2ccncc2)nc2ccccc12 | 55.3* | nt | -3.4 | -48.0 | nt | -75.2 | 19.1
CCCNC(=O)N1[C@H](CO)[C@@H]2c3ccccc3N(C(=O)c3ccccc3)C[C@@H]21 | nt | 0.6 | nt | nt | -5.1[16.7 µM] | nt | nt
COc1ccc(C=O)cc1COc1ccc2c(c1)OCO2 | 58.9* | -0.1 | nt | -10.1 | 53.7 | 9.0 | 11.8
O=c1[nH][nH]c2c1[C@H](c1ccc(F)cc1)O[C@H](C1CCCCC1)C2 | nt | -0.6 | nt | -19.1 | nt | nt | nt
C[C@@H]1CN([C@@H](C)CO)C(=O)Cc2cc(N(C)C)ccc2O[C@H]1CN(C)C(=O)Nc1ccc(F)cc1 | nt | -1.0 | nt | nt | 6.9[16.7 µM] | nt | nt
C[C@H](CO)N1C[C@H](C)[C@@H](CN(C)S(=O)(=O)c2ccc(Cl)cc2)OCCCC[C@H](C)Oc2ccc(NS(=O)(=O)c3cn(C)cn3)cc2C1=O | nt | 0.0 | nt | nt | -0.2[16.7 µM] | nt | nt
